Assay results from ChEMBL document CHEMBL1275590, “Novel arylimidamides for treatment of visceral leishmaniasis” (Antimicrob Agents Chemother, 2010).
Activity calls are given as the source filed them. The calls are words filed in the database; no cut-off is given here.

How the values were obtained:
Leishmania donovani [1] = test: Antileishmanial activity against Leishmania donovani axenic amastigotes; assay type: functional, organism-based
Leishmania donovani [2] = test: Antileishmanial activity against intracellular Leishmania donovani LV82 amastigotes; assay type: functional, organism-based
Summary of the method: (§1)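 CD-1 mouse peritoneal macrophages, 5 × 10^4 cells/well in RPMI 1640 + 10% heat-inactivated FBS, adhered overnight. Infected overnight with stationary-phase LV82 promastigotes (5:1 parasite:macrophage), 37°C, 5% CO2. Medium then replaced with compound or vehicle for 72 h at 37°C. Methanol-fixed, Giemsa-stained; % infected macrophages counted at ×1,000. IC50 by four-parameter logistic nonlinear regression.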

Leishmania amazonensis = test: Antileishmanial activity against intracellular Leishmania amazonensis amastigotes; assay type: functional, organism-based
Leishmania donovani [3] = test: Antileishmanial activity against intracellular Leishmania donovani LV82 amastigotes infected in CD-1 mouse peritoneal macrophage; assay type: functional, organism-based; summary of the method: as §1
Leishmania donovani [4] = test: Antileishmanial activity against […] Leishmania donovani AG83-S infected in mouse J774 macrophage; assay type: functional, organism-based
Leishmania donovani [5] = test: Antileishmanial activity against Leishmania donovani promastigotes in ip dosed BALB/c mouse assessed as inhibition of liver parasitemia; assay type: functional, organism-based
Summary of the method: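 Murine VL model in L. donovani-infected mice. Compounds were dissolved in water and given i.p. or p.o. once daily for 5 days (4 days for one i.p. regimen). Liver parasitemia was compared with untreated controls by unpaired Student's t test, P ≤ 0.05.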

[6] = AUC (0 to infinity) in Swiss Webster mouse at 1 mg/kg, iv by HPLC-MS/MS analysis; assay type: ADME, organism-based; set-up: time infinity, dose 1 mg/kg, route intravenous; settings: plasma
Summary of the method: (§2)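 Male Swiss Webster mice, n = 3 per time point. For i.v., the compound was dissolved in sterile water, diluted 1:1 with 2× saline, and given as a tail-vein bolus over ~10–20 s. For p.o., it was given by gavage in sterile water. Dose volume was 5 ml/kg. Terminal plasma was taken from 5 min to 72 h and measured by HPLC-MS/MS (calibration 2.5–10,000 nM). Parameters came from noncompartmental analysis.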

[7] = Cmax in Swiss Webster mouse at 1 mg/kg, iv by HPLC-MS/MS analysis; assay type: ADME, organism-based; set-up: dose 1 mg/kg, route intravenous; settings: in vivo; summary of the method: as §2
[8] = Clearance in Swiss Webster mouse at 1 mg/kg, iv by HPLC-MS/MS analysis; assay type: ADME, organism-based; set-up: dose 1 mg/kg, route intravenous; settings: in vivo; summary of the method: as §2
[9] = Volume of distribution in Swiss Webster mouse at 1 mg/kg, iv by HPLC-MS/MS analysis; assay type: ADME, organism-based; set-up: dose 1 mg/kg, route intravenous; settings: in vivo
Summary of the method: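 Male Swiss Webster mice (n = 3 per time point), single dose by oral gavage (sterile water solution) or tail-vein bolus i.v. (water diluted 1:1 with 2× saline, over ~10–20 s); dose volume 5 ml/kg. Terminal blood sampled from 5 min to 72 h postdose; plasma quantified by HPLC-MS/MS (positive-ion SRM). Noncompartmental analysis gave Cmax, Tmax, AUC0-∞, CL, Vss; bioavailability from p.o. versus i.v. exposure.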

Mus musculus [10] = test: Hepatotoxicity in BALB/c mouse assessed as AST level in serum at 5 mg/kg/day, iv administered for five days (Rvb= 65 U/L); assay type: toxicity, organism-based; set-up: route intravenous; settings: in vivo
Mus musculus [11] = test: Hepatotoxicity in BALB/c mouse assessed as AST level in serum at 20 mg/kg/day, iv administered for five days (Rvb= 65 U/L); assay type: toxicity, organism-based; set-up: route intravenous; settings: in vivo
Mus musculus [12] = test: Hepatotoxicity in BALB/c mouse assessed as ALT level in serum at 5 mg/kg/day, iv administered for five days (Rvb= 34 U/L); assay type: toxicity, organism-based; set-up: route intravenous; settings: in vivo
Mus musculus [13] = test: Hepatotoxicity in BALB/c mouse assessed as AST level in serum at 25 mg/kg/day, po administered for five days (Rvb= 70 U/L); assay type: toxicity, organism-based; set-up: route oral; settings: in vivo
Mus musculus [14] = test: Hepatotoxicity in BALB/c mouse assessed as ALT level in serum at 25 mg/kg/day, po administered for five days (Rvb= 36 U/L); assay type: toxicity, organism-based; set-up: route oral; settings: in vivo
Mus musculus [15] = test: Hepatotoxicity in BALB/c mouse assessed as ALT level in serum at 50 mg/kg/day, po administered for five days (Rvb= 36 U/L); assay type: toxicity, organism-based; set-up: route oral; settings: in vivo
Mus musculus [16] = test: Renal toxicity in BALB/c mouse assessed as blood urea nitrogen level in serum at 20 mg/kg/day, iv administered for five days (Rvb= 20 mg/dl); assay type: organism-based; set-up: route intravenous; settings: in vivo
Summary of the method: (§3)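 Female BALB/c mice (n = 5 per dose), dosed once daily for 5 consecutive days p.o. (20 ml/kg) or i.v. (10 ml/kg) with compound in sterile water, prepared fresh daily under yellow light. Vehicle controls n = 5 per route. Clinical observations, body weights, serum chemistry and hematology on day 6 before necropsy; histopathology of formalin-fixed tissues. Chemistry analysed by one-way ANOVA with Dunnett's posttest.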

Mus musculus [17] = test: Hepatotoxicity in BALB/c mouse assessed as alkaline phosphatase level in serum at 5 mg/kg/day, iv administered for five days (Rvb= 134 U/L); assay type: toxicity, organism-based; set-up: route intravenous; settings: in vivo
Mus musculus [18] = test: Hepatotoxicity in BALB/c mouse assessed as alkaline phosphatase level in serum at 20 mg/kg/day, iv administered for five days (Rvb= 134 U/L); assay type: toxicity, organism-based; set-up: route intravenous; settings: in vivo
Mus musculus [19] = test: Renal toxicity in BALB/c mouse assessed as phosphorus level in serum at 5 mg/kg/day, iv administered for five days (Rvb= 6.1 mg/dl); assay type: organism-based; set-up: route intravenous; settings: in vivo; summary of the method: as §3
Mus musculus [20] = test: Renal toxicity in BALB/c mouse assessed as blood urea nitrogen level in serum at 50 mg/kg/day, po administered for five days (Rvb= 29 mg/dl); assay type: organism-based; set-up: route oral; settings: in vivo; summary of the method: as §3
Mus musculus [21] = test: Hepatotoxicity in BALB/c mouse assessed as alkaline phosphatase level in serum at 25 mg/kg/day, po administered for five days (Rvb= 129 U/L); assay type: toxicity, organism-based; set-up: route oral; settings: in vivo
Mus musculus [22] = test: Hepatotoxicity in BALB/c mouse assessed as phosphorus level in serum at 25 mg/kg/day, po administered for five days (Rvb= 5.3 mg/dl); assay type: toxicity, organism-based; set-up: route oral; settings: in vivo
Mus musculus [23] = test: Renal toxicity in BALB/c mouse assessed as phosphorus level in serum at 50 mg/kg/day, po administered for five days (Rvb= 5.3 mg/dl); assay type: organism-based; set-up: route oral; settings: in vivo; summary of the method: as §3
[24] = Half life in human liver microsome by HPLC-MS/MS analysis in presence of 0.1 uM NADPH; assay type: ADME; settings: liver microsomes
Summary of the method: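 Pooled liver microsomes with NADPH. Substrate at final 0.1, 1.0 and 10 μM with 0.5% DMSO, incubated up to 60 min at 37°C. Reactions were stopped with 7:1 methanol-water containing 0.1% TFA and 30 nM internal standard. Remaining substrate was measured by HPLC-MS/MS, and t1/2 came from a one-phase exponential decay fit.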

[25] = Half life in human liver microsome by HPLC-MS/MS analysis in presence of 10 uM NADPH; assay type: ADME; settings: liver microsomes
Summary of the method: (§4)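 Pooled liver microsomes (human, mouse, rat) with NADPH. Substrate added from DMSO to final 0.1, 1.0 or 10 μM, with 0.5% (vol/vol) organic solvent. Incubated at 37°C for up to 60 min. Stopped with 2 volumes of 7:1 methanol-water containing 0.1% TFA and 30 nM internal standard, then centrifuged. Remaining substrate was measured by HPLC-MS/MS, and t1/2 was obtained by one-phase exponential decay fit (t1/2 = 0.693/k).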

[26] = Half life in rat liver microsome by HPLC-MS/MS analysis in presence of 0.1 uM NADPH; assay type: ADME; settings: liver microsomes; summary of the method: as §4
[27] = Half life in rat liver microsome by HPLC-MS/MS analysis in presence of 10 uM NADPH; assay type: ADME; settings: liver microsomes; summary of the method: as §4
[28] = Half life in mouse liver microsome by HPLC-MS/MS analysis in presence of 10 uM NADPH; assay type: ADME; settings: liver microsomes; summary of the method: as §4

Row | SMILES | IC50 (Leishmania donovani [1]) [nM] | IC50 (Leishmania donovani [2]) [nM] | IC50 (Leishmania amazonensis) [nM] | IC50 (Leishmania donovani [3]) [nM] | IC50 (Leishmania donovani [4]) [nM] | Activity (Leishmania donovani [5]) | AUC(0-inf) [6] [µM·h] | Cmax [7] [nM] | clearance [8] [mL/min/kg] | Vd [9] [L/kg] | Activity (Mus musculus [10]) [U/L] | Activity (Mus musculus [11]) [U/L] | Activity (Mus musculus [12]) [U/L] | Activity (Mus musculus [13]) [U/L] | Activity (Mus musculus [14]) [U/L] | Activity (Mus musculus [15]) [U/L] | Activity (Mus musculus [16]) [mg/dL] | Activity (Mus musculus [17]) [U/L] | Activity (Mus musculus [18]) [U/L] | Activity (Mus musculus [19]) [mg/dL] | further results
1 | CCOc1cc(NC(=N)c2ccccn2)ccc1-c1ccc(-c2ccc(NC(=N)c3ccccn3)cc2OCC)o1 | 500 | 18 | 120 | 4500 | 130 | Active | 0.56 | 370 | 45 | 36 | 80 | 89 | 43 | 67 | 31 | 34 | 27 | 113 | 107 | 7.1 | Activity (Mus musculus [20]): 27 mg/dL; Activity (Mus musculus [21]): 136 U/L; Activity (Mus musculus [22]): 6.9 mg/dL; Activity (Mus musculus [23]): 7.2 mg/dL; half-life [24]: > 2 h; half-life [25]: > 2 h; half-life [26]: 1.33 h; half-life [27]: > 2 h; half-life [28]: > 2 h
2 | CC(C)Oc1cc(NC(=N)c2ccccn2)ccc1-c1ccc(-c2ccc(NC(=N)c3ccccn3)cc2OC(C)C)o1 | 500 | 36 | 87 | 2800 | 90 | Active | 2.53 | 1090 | 9.9 | 14 | 76 | 76 | 36 | 75 | 44 | 45 | 26 | 103 | 104 | 7 | Activity (Mus musculus [20]): 25 mg/dL; Activity (Mus musculus [21]): 126 U/L; Activity (Mus musculus [22]): 7 mg/dL; Activity (Mus musculus [23]): 8.3 mg/dL; half-life [24]: > 2 h; half-life [25]: > 2 h; half-life [26]: 1.6 h; half-life [27]: > 2 h; half-life [28]: > 2 h
